Converted amounts (≈) assume the structure as drawn.
Assays:
[1] = (§1) Cytotoxicity against HMECs; type: toxicity, cell-based, HMEC; details: human, HMEC cells
Method in brief: (§2)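 BT-474 breast cancer cells and nontumorigenic HMECs treated 48 h with concentrations up to 30 μM. CC50 derived from concentration–response viability plots. Values >30 μM assigned when viability fell by less than 50% of vehicle at 30 μM. Mean ± SEM, n ≥ 3.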

[2] = Metabolic stability in mouse liver microsomes assessed as parent compound remaining preincubated for 15 mins followed by NADPH addition and measured after 2 hrs by LC-MS/MS analysis; type: ADME, Microsome; details: time 135 min, read-out: Stability
Method in brief: (§3)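 Microsomal stability assessed in mouse, human, rat or dog liver microsomes with NADPH cofactor. Half-life and percent parent remaining at 60 and 120 min reported. Mean of at least two independent experiments, each in two technical replicates.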

[3] = Metabolic stability in human liver microsomes assessed as parent compound remaining preincubated for 15 mins followed by NADPH addition and measured after 1 hr by LC-MS/MS analysis; type: ADME, Microsome; details: time 75 min, read-out: Stability; method in brief: as §3
BT-474 = assay: Cytotoxicity against human BT-474 cells; type: functional; method in brief: as §2
[4] = Metabolic stability in mouse liver microsomes assessed as half life preincubated for 15 mins followed by UDPGA addition and measured after 2 hrs by LC-MS/MS analysis; type: ADME, Microsome; details: time 135 min
Method in brief: (§4)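 Mouse and human liver microsomes incubated with UDPGA cofactor. Half-life and percent parent remaining at 120 min reported. Mean of at least two independent experiments, each in two technical replicates.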

[5] = Metabolic stability in human liver microsomes assessed as parent compound remaining preincubated for 15 mins followed by UDPGA addition and measured after 2 hrs by LC-MS/MS analysis; type: ADME, Microsome; details: time 135 min, read-out: Stability; method in brief: as §4
[6] = Metabolic stability in mouse liver microsomes assessed as parent compound remaining preincubated for 15 mins followed by NADPH addition and measured after 1 hr by LC-MS/MS analysis; type: ADME, Microsome; details: time 75 min, read-out: Stability; method in brief: as §3
[7] = Metabolic stability in human liver microsomes assessed as half life preincubated for 15 mins followed by NADPH addition and measured after 1 to 2 hrs by LC-MS/MS analysis; type: ADME, Microsome; details: time 75-135 min; for half-life: liver microsomes; method in brief: as §3
[8] = Metabolic stability in human liver microsomes assessed as parent compound remaining preincubated for 15 mins followed by NADPH addition and measured after 2 hrs by LC-MS/MS analysis; type: ADME, Microsome; details: time 135 min, read-out: Stability; method in brief: as §3
[9] = Metabolic stability in human liver microsomes assessed as percent compound remaining preincubated for 15 mins followed by UDPGA addition and measured after 2 hrs by LC-MS/MS analysis
[10] = Aqueous kinetic solubility of the compound in PBS at pH 7.4 at 250 uM incubated for 24 hrs by UPLC/MS analysis; type: physicochemical; details: read-out: Kinetic_solubility
Method in brief: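 Kinetic solubility measured in phosphate-buffered saline, pH 7.4. Mean of at least two independent experiments, each run in two technical replicates.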

[11] = Metabolic stability in mouse liver microsomes assessed as half-life preincubated for 15 mins followed by UDPGA addition and measured after 2 hrs by LC-MS/MS analysis
[12] = Metabolic stability in mouse liver microsomes assessed as half life preincubated for 15 mins followed by NADPH addition and measured after 1 to 2 hrs by LC-MS/MS analysis; type: ADME, Microsome; details: time 75-135 min; for t1/2: microsomes; for half-life: liver microsomes; method in brief: as §3
HMEC = assay: as §1; type: toxicity, cell-based; details: human, hmec; method in brief: as §2
[13] = Metabolic stability in rat liver microsomes assessed as parent compound remaining preincubated for 15 mins followed by NADPH addition and measured after 1 to 2 hrs by LC-MS/MS analysis; type: ADME, Microsome; details: time 75-135 min; method in brief: as §3
[14] = Metabolic stability in dog liver microsomes assessed as half life preincubated for 15 mins followed by NADPH addition and measured after 1 to 2 hrs by LC-MS/MS analysis; type: ADME, Canis lupus familiaris, Microsome; details: microsomes, time 75-135 min; method in brief: as §3
[15] = Metabolic stability in rat liver microsomes assessed as half life preincubated for 15 mins followed by NADPH addition and measured after 1 to 2 hrs by LC-MS/MS analysis; type: ADME, Microsome; details: liver microsomes, time 75-135 min; method in brief: as §3

Row | remaining at 2 h [2] [%] | remaining at 1 h [3] [%] | half-life [4] [h] | remaining at 2 h [5] [%] | remaining at 1 h [6] [%] | half-life [7] [h] | remaining at 2 h [8] [%] | percent compound remaining at 2 h [9] [%] | solubility kinetic at 24 h, 250 µM [10] [µM] | t1/2 at 2 h [11] [h] | t1/2 [12] [h] | half-life [12] [h] | Stability [13] [%] | t1/2 [14] [h] | half-life [15] [h] | t1/2 ([7]; microsomes) [h] | Structure (SMILES) | CC50 [1] [µM] | CC50 (BT-474) [µM] | CC50 (HMEC) [µM]
1 | 46 | 75 | > 2 | 95 | 68 | > 2 | 53 | 95 | 246 (≈ 98 µg/mL) | > 2 | 1.78 | – | – | – | – | – | CN1CCC(Cc2ccc(F)c(CNC3(c4ccc(F)cc4)CCCC3)c2)CC1 | > 30 | 5.45 | –
2 | 32 | 84 | – | – | 56 | > 2 | 65 | – | 226 (≈ 92.8 µg/mL) | – | 1.25 | – | – | – | – | – | CN1CC2(CC(Cc3cccc(CNC4(c5ccc(F)c(F)c5)CCCC4)c3)C2)C1 | – | 2.99 | 14.8
3 | 13 | – | > 2 | > 95 | 34 | – | – | – | 27 (≈ 10.7 µg/mL) | > 2 | 0.7 | – | – | – | – | – | CN1CCC(Cc2cccc(CNC3(c4ccc(F)cc4O)CCCC3)c2)CC1 | > 30 | > 30 | –
4 | 21 | 77 | – | – | 48 | > 2 | 56 | – | 231 (≈ 96.2 µg/mL) | – | 0.967 | – | – | – | – | – | CN1CCC(Cc2cc(CNC3(c4ccc(F)c(F)c4)CCCC3)ccc2F)CC1 | > 30 | 3.52 | –
5 | – | – | – | – | 63 | – | – | – | > 250 | – | – | > 1 | – | – | – | – | CN1CC(Cc2cccc(CNC3(c4ccc(F)cc4)CCCC3)c2)C1 | > 30 | 13.4 | –
6 | – | – | – | – | 53 | – | – | – | 249 (≈ 103 µg/mL) | – | – | > 1 | – | – | – | – | CN1CCC(Cc2cccc(CNC3(c4ccc(F)c(Cl)c4)CCCC3)c2)CC1 | – | 3.61 | 21.9
7 | 63 | 84 | > 2 | > 95 | 80 | > 2 | 71 | 95 | > 250 | > 2 | – | > 2 | – | – | – | – | CN1CCC(Cc2cccc(CNC3(c4ccc(F)c(O)c4)CCCC3)c2)CC1 | > 30 | 11.7 | –
8 | – | – | – | – | – | – | – | – | 41 (≈ 17.1 µg/mL) | – | – | < 0.0833 | – | – | – | – | CN1CCC(Cc2cccc(CNC3(c4ccc(F)cc4)CCCC3)c2)C(F)(F)C1 (racemic) | > 30 | 21.9 | –
9 | 34 | 76 | > 2 | 95 | 58 | > 2 | 52 | 95 | 228 (≈ 95 µg/mL) | > 2 | 1.33 | – | – | – | – | – | CN1CCC(Cc2cc(CNC3(c4ccc(F)cc4)CCCC3)c(F)cc2F)CC1 | – | 3.11 | 20.4
10 | – | – | – | – | 58 | – | – | – | 239 (≈ 97.7 µg/mL) | – | – | > 1 | – | – | – | – | CN1CCC(Cc2cccc(CNC3(c4ccc(F)cc4)CCCC3)c2)CC1(C)C (racemic) | > 30 | 6.46 | –
11 | – | 74 | > 2 | 95 | – | > 2 | 54 | 95 | 246 (≈ 97.6 µg/mL) | > 2 | 1.37 | – | – | – | – | – | CN1CCC(Cc2ccc(O)c(CNC3(c4ccc(F)cc4)CCCC3)c2)CC1 | > 30 | 7.03 | –
12 | 49 | 82 | > 2 | 95 | 70 | > 2 | 66 | – | 232 (≈ 91.1 µg/mL) | > 2 | 1.92 | – | 64 | 0.883 | > 1 | – | CN1CC2(CC(Cc3cccc(CNC4(c5ccc(F)cc5)CCCC4)c3)C2)C1 | > 30 | 4.83 | –
13 | 39 | 84 | > 2 | 95 | 60 | > 2 | 71 | 95 | > 250 | > 2 | 1.52 | – | – | – | – | – | CN1CCC(Cc2cc(CNC3(c4ccc(F)cc4)CCCC3)ccc2F)CC1 | > 30 | 5.89 | –
14 | 31 | 75 | > 2 | 95 | 55 | > 2 | 58 | – | > 250 | > 2 | 1.15 | – | – | – | – | – | COc1cc(F)ccc1C1(NCc2ccc(F)c(CC3CCN(C)CC3)c2)CCCC1 | > 30 | 6.88 | –
15 | 71 | 80 | > 2 | 95 | 85 | > 2 | 62 | 95 | 248 (≈ 90.9 µg/mL) | > 2 | – | > 2 | – | – | – | – | Fc1ccc(C2(NCc3cccc(CC4CCNCC4)c3)CCCC2)cc1 | > 30 | 2.74 | –
16 | 42 | 70 | > 2 | > 95 | 64 | – | 50 | – | 247 (≈ 101 µg/mL) | > 2 | 1.63 | – | – | – | – | 1.53 | COc1cc(F)ccc1C1(NCc2cccc(CC3CCN(C)CC3)c2)CCCC1 | > 30 | 6.99 | –
17 | 43 | 83 | > 2 | 95 | 61 | > 2 | 63 | 95 | > 250 | > 2 | 1.45 | – | – | – | – | – | CN1CCC(Cc2cc(CNC3(c4ccc(F)cc4)CCCC3)ccc2O)CC1 | > 30 | 5.1 | –
18 | 5 | – | – | – | 19 | – | – | – | 209 (≈ 83.3 µg/mL) | – | – | < 0.5 | – | – | – | – | CN1CCC(Cc2cccc(CNC3(c4ccc(F)cc4F)CCCC3)c2)CC1 | > 30 | 7.83 | –
19 | 40 | 80 | > 2 | > 95 | 62 | > 2 | 55 | – | 219 (≈ 89.9 µg/mL) | > 2 | 1.52 | – | – | – | – | – | COc1cc(C2(NCc3cccc(CC4CCN(C)CC4)c3)CCCC2)ccc1F | > 30 | 3.65 | –
20 | 31 | 75 | > 2 | > 95 | 56 | > 2 | 53 | – | 245 (≈ 97.6 µg/mL) | > 2 | 1.17 | – | – | – | – | – | CN1CCC(Cc2cccc(CNC3(c4ccc(F)c(F)c4)CCCC3)c2)CC1 | > 30 | 5.1 | –
21 | – | – | – | – | – | – | – | – | 220 (≈ 91.3 µg/mL) | – | 0.183 | – | – | – | – | – | CN1CCC(Cc2cccc(CNC3(c4ccc(F)cc4Cl)CCCC3)c2)CC1 | – | 4.25 | 21
22 | 29 | – | – | – | 51 | – | – | – | 216 (≈ 89.6 µg/mL) | – | 0.933 | – | – | – | – | – | CN1CCC(Cc2cc(CNC3(c4ccc(F)cc4)CCCC3)ccc2Cl)CC1 | – | 2.34 | 15.4

Reference: ChEMBL document CHEMBL5344432, “Identification of a Dual Autophagy and REV-ERB Inhibitor with in Vivo Anticancer Efficacy” (J Med Chem, 2024)
